Source: ChEMBL document CHEMBL4680177, “Novel distamycin analogues that block the cell cycle of African trypanosomes with high selectivity and potency” (Eur J Med Chem, 2020)
pEC50: −log10 of the molar value. One block for each compound: values may come before it. The source made the active and inactive calls. The calls are words filed in the database; no cut-off is given here.

Columns and labels:
[1] = tested on: Trypanosoma brucei brucei; test: Antitrypanosomal activity against bloodstream form Trypanosoma brucei brucei 427 […] assessed as cell viability after 24 hrs by propidium iodide staining based flow cytometric analysis; format: functional, organism-based; details: Trypanosoma brucei, 427, 24 h
Summary of the method: (§1)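 Bloodstream T. b. brucei 427 expressing hGrx1-roGFP2 (line 449_Grx-roGFP2), grown in HMI-9 with 10% FBS, 37 °C, 5% CO2. Biosensor induced with oxytetracycline (1 µg/mL final). Exponential-phase cells seeded at 5×10^5/mL and exposed 24 h to a single 5 µM screen, or to 0.0001–120 µM for EC50. DMSO ≤1% v/v. Viability read by PI exclusion on flow cytometry, expressed relative to DMSO control. EC50 from nonlinear fit; ≥3 replicates, S.D.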

[2] = tested on: Trypanosoma brucei brucei; test: Antitrypanosomal activity against bloodstream form Trypanosoma brucei brucei 427 […] assessed as cell viability at 5 uM after 24 hrs by propidium iodide staining based flow cytometric analysis relative to control; format: functional; summary of the method: as §1
[3] = tested on: DNA; test: Competitive binding affinity to Escherichia coli XL-1 pUC18 K-DNA at 20 uM after 30 to 120 mins by DAPI staining based spectrofluorimetric method relative to control; format: nucleic-acid assay; details: time 30-120 min
Summary of the method: (§2)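 pUC18 or pUC18 carrying a T. brucei minicircle, 5 nM in PBS pH 7.4, incubated 30 or 120 min with 20 µM compound or DMSO 1% v/v. DAPI then added to 500 nM final and emission recorded by spectrofluorimetry (ex 358 nm, em 368–600 nm). Fluorescence normalized to the DNA+DMSO+DAPI control set at 100%. Mean ± S.D., n=3.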

[4] = tested on: Trypanosoma brucei brucei; test: Induction of cell cycle arrest in bloodstream form Trypanosoma brucei brucei 427 assessed as accumulation at G0/G1 phase at 41 nM after 24 hrs by propidium iodide staining based flow cytometric analysis (reference value: 49%); format: functional
[5] = tested on: DNA; test: Competitive binding affinity to Escherichia coli XL-1 pUC18 plasmid DNA at 20 uM after 30 to 120 mins by DAPI staining based spectrofluorimetric method relative to control; format: nucleic-acid assay; details: time 30-120 min; summary of the method: as §2
[6] = tested on: Trypanosoma brucei brucei; test: Induction of cell cycle arrest in bloodstream form Trypanosoma brucei brucei 427 assessed as accumulation at 1K+1N cells at 41 nM after 24 hrs by DAPI. staining based epifluorescence microscopic analysis (reference value: 80%); format: functional
Summary of the method: (§3)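 Parasites at 5×10^5/mL treated 24 h with DMSO 1%, DAC 41 nM, or compound at 12 or 7 nM. Cells fixed in 4% paraformaldehyde for 18 min at room temperature and smeared on slides. Mounted in DAPI medium and scored by epifluorescence microscopy (60X/100X) for kinetoplast/nucleus configuration. At least 50 cells per sample.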

[7] = tested on: Trypanosoma brucei brucei; test: Antitrypanosomal activity against Trypanosoma brucei brucei AnTaT 1.1 infected in Balb/cJ mouse assessed as reduction in parasitemia at 40 mg/kg, ip for single dose and measured after 7 to 17 days; format: functional, organism-based; details: time 7-17 day
Summary of the method: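 Female BalB/cJ mice, 6-8 weeks, ~20 g, infected ip with 10^4 bloodstream T. b. brucei AnTaT 1.1. From day 4 post-infection, groups of 6 dosed ip in 300 µL PBS: daily for 7 days at 2.09 or 8.36 mg/Kg, or one 40 mg/Kg dose; vehicle DMSO 3.3 mg/Kg/day for 7 days. Parasitemia from submandibular blood counted by light microscopy in a Neubauer chamber. Detection limit ≥2.5×10^4 parasites/mL. Kruskal-Wallis test versus vehicle.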

[8] = tested on: Trypanosoma brucei brucei; test: Induction of cell cycle arrest in bloodstream form Trypanosoma brucei brucei 427 assessed as accumulation at 0K+1N cells at 41 nM after 24 hrs by DAPI. staining based epifluorescence microscopic analysis relative to control; format: functional; summary of the method: as §3
[9] = tested on: Trypanosoma brucei brucei; test: Induction of cell cycle arrest in bloodstream form Trypanosoma brucei brucei 427 assessed as accumulation at G2/M phase at 41 nM after 24 hrs by propidium iodide staining based flow cytometric analysis (reference value: 20%); format: functional
[10] = tested on: Trypanosoma brucei brucei; test: Induction of membrane permeability in bloodstream form Trypanosoma brucei brucei 427 assessed as change in integrity at EC50 concentration after 4 hrs by propidium iodide staining based flow cytometric analysis
[11] = tested on: Trypanosoma brucei brucei; test: Induction of cell cycle arrest in bloodstream form Trypanosoma brucei brucei 427 assessed as accumulation at 1K+1N cells at 12 nM after 24 hrs by DAPI. staining based epifluorescence microscopic analysis (reference value: 80%); format: functional; summary of the method: as §3
[12] = tested on: Trypanosoma brucei brucei; test: Induction of cell cycle arrest in bloodstream form Trypanosoma brucei brucei 427 assessed as accumulation at single kinetoplast and septum like or partitioned nucleus cells at 12 nM after 24 hrs by DAPI. staining based epifluorescence microscopic analysis relative to control; format: functional; summary of the method: as §3
[13] = tested on: DNA; test: Competitive binding affinity to Escherichia coli XL-1 pUC18 plasmid DNA at 20 uM after 30 mins by DAPI staining based spectrofluorimetric method relative to control; format: nucleic-acid assay; summary of the method: as §2
[14] = tested on: DNA; test: Competitive binding affinity to Escherichia coli XL-1 pUC18 K-DNA at 20 uM after 30 mins by DAPI staining based spectrofluorimetric method relative to control; format: nucleic-acid assay; summary of the method: as §2
[15] = tested on: DNA; test: Competitive binding affinity to Escherichia coli XL-1 pUC18 K-DNA at 20 uM after 120 mins by DAPI staining based spectrofluorimetric method relative to control; format: nucleic-acid assay; summary of the method: as §2
[16] = Selectivity index, ratio of EC50 for cytotoxicity against mouse J774 cells to EC50 for antitrypanosomal activity against bloodstream form Trypanosoma brucei brucei 427; format: toxicity, cell-based; details: read-out: Ratio EC50
Summary of the method: (§4)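 J774 murine macrophages in DMEM with 10% FBS, 37 °C, 5% CO2. Exposed 24 h to a 6-point compound series, in triplicate, up to 120 µM with DMSO 1% v/v. Viability read with WST-1 reagent relative to DMSO control and EC50 taken from nonlinear fit. The selectivity index is the macrophage EC50 divided by the trypanosome EC50.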

[17] = tested on: DNA; test: Competitive binding affinity to Escherichia coli XL-1 pUC18 plasmid DNA at 20 uM after 120 mins by DAPI staining based spectrofluorimetric method relative to control; format: nucleic-acid assay; summary of the method: as §2
[18] = tested on: Trypanosoma brucei brucei; test: Induction of oxidative stress in bloodstream form Trypanosoma brucei brucei 427 up to 5 times EC50 concentration after 4 hrs by propidium iodide staining based flow cytometric analysis; format: functional
[19] = tested on: J774; test: Cytotoxicity against mouse J774 cells assessed as reduction in cell viability after 24 hrs by WST-1 assay; format: cell-based; details: J774, 24 h; summary of the method: as §4
[20] = tested on: Trypanosoma brucei brucei; test: Antitrypanosomal activity against bloodstream form Trypanosoma brucei brucei 427 […] assessed as cell viability after 48 hrs by propidium iodide staining based flow cytometric analysis; format: functional, organism-based; details: Trypanosoma brucei, 427, 48 h
Summary of the method: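 Viability of bloodstream T. b. brucei 427 redox-reporter line under lower-density conditions: 1.2×10^4 parasites/mL seeded, 48 h exposure, compound tested up to 60 µM. Nifurtimox included as positive control. Viability read by PI exclusion on flow cytometry.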

[21] = Selectivity ratio of EC50 for antitrypanosomal activity against bloodstream form Trypanosoma brucei brucei 427 assessed as cell viability after 24 hrs to antitrypanosomal activity against bloodstream form Trypanosoma brucei brucei 427 assessed as cell viability after 48 hrs; format: functional

- pEC50 [1]: 7.11
Structure (SMILES): Cc1ccc(C(=O)Nc2ccc(S(=O)(=O)O)c3cc(S(=O)(=O)O)cc(S(=O)(=O)O)c23)cc1NC(=O)c1cccc(NC(=O)Nc2cccc(C(=O)Nc3cc(C(=O)Nc4ccc(S(=O)(=O)O)c5cc(S(=O)(=O)O)cc(S(=O)(=O)O)c45)ccc3C)c2)c1 [SURAMIN]

- Activity [3]: 22%
- pEC50 [1]: 7.39
- Activity [5]: 22%
Structure (SMILES): CC(=O)NCC(=O)O.CC(=O)NCC(=O)O.N=C(N)c1ccc(/N=N/Nc2ccc(C(=N)N)cc2)cc1 [DIMINAZENE DIACETURATE]
- Activity [4]: 7%
- Activity [6]: 44%
- Activity [7]: Active
- Activity [8]: 39%
- Activity [9]: 93%

- Activity [10]: inactive
- Activity [13]: 15%
- Activity [14]: 15%
- Activity [15]: 30%
- pEC50 [1]: 7.93
- Activity [17]: inactive
Structure (SMILES): COC(=O)c1nc(NC(=O)c2cc(NC(=O)c3nc(NC(=O)OC(C)(C)C)sc3C(C)C)cn2C)sc1C(C)C
- Activity [11]: 48%
- Activity [12]: 38%
- Activity [2]: 15.5%
- selectivity ratio [16]: > 10200
- Activity [18]: inactive
- pEC50 [19]: 4.40

Continued, compound first:

Structure (SMILES): COC(=O)c1nc(NC(=O)c2cc([N+](=O)[O-])cn2C)sc1C(C)C
- Activity [2]: 105.6%

Structure (SMILES): CCOC(=O)c1csc(NC(=O)c2csc(NC(=O)c3csc(NC(=O)OC(C)(C)C)n3)n2)n1
- pEC50 [20]: 7.24
- Ratio EC50 [21]: 5
- pEC50 [19]: 5.30

Structure (SMILES): CCOC(=O)c1csc(NC(=O)c2cc([N+](=O)[O-])cn2C)n1
- Activity [2]: 120.5%

Structure (SMILES): CC1CS(=O)(=O)CCN1/N=C/c1ccc([N+](=O)[O-])o1 (stereo not given) [NIFURTIMOX]
- selectivity ratio [16]: 10
- pEC50 [1]: 5.00
- pEC50 [20]: 6.12
- Ratio EC50 [21]: 20
